Screens deposited in PubChem by several laboratories.
Only some compounds are listed: those with a hit (about 5.8% of all), similar ones and a draw of the others.
PLK1 PBD inh = Plk1 polo box domain binding inhibitors, primary screen, biochemical, fluorescence polarization. 0.13% of 97,000 active. Plk1 PBD phosphopeptide binding. inhibition, %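 (tested at about 20 µM)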. AID 693, 2007; in the data active = inhibition above about 34%, passing the limit was not always enough
Target sequence (P53350 whole entry, looked up, the tested form may be a part): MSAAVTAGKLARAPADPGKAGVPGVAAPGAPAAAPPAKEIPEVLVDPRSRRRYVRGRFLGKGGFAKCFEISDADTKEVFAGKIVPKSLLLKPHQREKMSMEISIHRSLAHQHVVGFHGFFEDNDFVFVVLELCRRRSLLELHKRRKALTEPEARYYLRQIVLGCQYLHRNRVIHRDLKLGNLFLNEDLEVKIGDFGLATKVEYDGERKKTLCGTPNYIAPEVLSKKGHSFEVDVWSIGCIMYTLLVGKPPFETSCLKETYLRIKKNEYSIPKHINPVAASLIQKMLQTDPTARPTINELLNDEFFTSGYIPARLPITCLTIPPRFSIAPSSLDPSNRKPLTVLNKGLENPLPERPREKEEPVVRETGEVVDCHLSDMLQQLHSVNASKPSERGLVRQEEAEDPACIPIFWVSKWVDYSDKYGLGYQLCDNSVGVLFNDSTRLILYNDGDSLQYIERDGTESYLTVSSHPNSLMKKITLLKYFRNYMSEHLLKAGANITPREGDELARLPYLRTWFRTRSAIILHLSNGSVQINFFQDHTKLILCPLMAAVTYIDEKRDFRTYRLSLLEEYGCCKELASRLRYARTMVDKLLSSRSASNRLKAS
Rev-RRE block = HIV-1 Rev-RRE binding inhibitors, primary screen, biochemical, FRET, protein-RNA interaction | P05866 | AID 704, 2007 | 0.79% of 97,000 active | Rev peptide-RRE RNA binding | inhibition, % at 8 µM;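 active = inhibition above the screen-wide mean plus 3 SD, cut at about 35% in these data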;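 also: 0% = median DMSO wells and 100% = median Neomycin B control wells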
Target sequence (P05866 whole entry, looked up): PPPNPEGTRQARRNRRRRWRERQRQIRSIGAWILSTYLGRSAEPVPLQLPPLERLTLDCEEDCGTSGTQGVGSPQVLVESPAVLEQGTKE
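Probe or stimulus: fluorescein-Rev peptide as binding partner; assay system: Cy5-tagged RRE RNA duplex with fluorescein-tagged Rev peptide; timing: 5 min compound–RNA preincubation, then 15 min with peptide, 25 °C; medium: HEPES pH 7.5 buffer with KCl, MgCl2, NaCl and EDTA; signal: fluorescein-to-Cy5 FRET, 480 nm excitation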
FAK inh = FAK kinase inhibitors, primary screen, biochemical; biochemical FAK kinase activity assay; inhibition, %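 (tested at 7 µM)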; 0.84% of 97,000 active; in the data active = inhibition above about 19%;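 also: 0% = DMSO and 100% = reference compound high control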
PTK2B oligo ant = antagonists of Pyk2 self-association, primary screen, Q293 cells, FERM NanoBiT luminescence, HTS; Protein-tyrosine kinase 2-beta (Homo sapiens), Q14289; hits give low values; z-score (the deposit names both 25 µM and 10 µM); 0.83% of 99,000 active;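 active = Z-score of -3 or lower, scaled per plate to the spread of control and sample wells; inactive = z-score above -3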;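 also: negative z-score means lost luminescence so less FERM oligomerization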
PLK1 inh = human PLK1 kinase inhibitors, primary screen, biochemical, TR-FRET; Serine/threonine-protein kinase PLK1 (Homo sapiens), P53350; recombinant PLK1 kinase, TR-FRET peptide phosphorylation; inhibition, % at 10 µM; 0.53% of 97,000 active; AID 619, 2007;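 active = inhibition of 50% or more in the single-concentration screen; inactive = inhibition below 50%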;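 also: 0% = DMSO max control and 100% = H-89 dihydrochloride min control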
Cav32 inh = Cav3.2 calcium influx blockers – cell-based, Fluo-4 calcium fluorescence, FDSS, MLSMR library, primary screen. Voltage-dependent T-type calcium channel subunit alpha-1H (Homo sapiens), O95180. Cav3.2-expressing cells; hits give low values. B-score at 10 µM. 4% of 100,000 active. AID 449739, 2010;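 active = single-dose well whose peak fluorescence ratio is a statistical outlier from its plate by either plate-standardised score or position-corrected B-score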
* = called active by the depositor; · = no result given.

SMILES | PLK1 PBD inh | Rev-RRE block | FAK inh | PTK2B oligo ant | PLK1 inh | Cav32 inh
Cc1nn(C)cc1/C=C1\SC(=S)NC1=O | -7 | 2 | -1 | 1.3 | -9 | 2.3
CCC(C(=O)O/N=C(\N)c1ccccc1)c1ccccc1 (stereo unspecified) | -20 | 9 | 0 | 0.05 | -10 | -3.6*
CCOc1ccc(CC(=O)Nc2sc(Cc3ccccc3)cc2C(N)=O)cc1OCC | 8 | 1 | -1 | -0.8 | -18 | 0.02
COC(=O)COc1ccc(S(=O)(=O)NCc2cccnc2)cc1C | -1 | 2 | -3 | 0.4 | -10 | 0.18
CCOC(=O)CCP(=O)(O)C(O)c1ccccc1 (stereo unspecified) | 0 | 6 | 0 | 0.01 | -1 | ·
COc1ccc(-c2cn3cccnc3n2)cc1NC(=O)c1ccc(Br)o1 | 32 | -2 | -5 | -3.2* | 4 | 1.6
Cc1ccc(-n2c(Cc3cccn3C)nnc2SCC(=O)Nc2ccc3c(c2)OCO3)cc1 | -20 | 3 | 4 | 0.19 | -15 | -3.9*
Cc1ccc(CN2CCN(CC(=O)NCc3ccc(Cl)cc3)C2=O)cc1 | 17 | 9 | -1 | -1.6 | -38 | -4*
CC(C)N(Cc1nc(-c2ccccc2)no1)C(=O)C(C)(C)C | 8 | 10 | 0 | 0.5 | -5 | -1.3
COc1ccc(NC(=O)NN(C(=O)c2ccccc2)C(C)(C)C)cc1 | · | · | · | -0.14 | · | ·
O=C(CSc1cccs1)Nc1ccc2ccccc2c1 | 30 | 5 | 5 | -0.19 | -4 | -5.3*
O=C(c1ccc(Br)o1)N(Cc1ccccc1)c1ccccn1 | -8 | 0 | 0 | -0.74 | -20 | -0.55
COc1ccc([C@H]2C=C3CN(C(=O)OC(C)(C)C)S(=O)(=O)[C@H]3C[C@H]2OC(=O)c2cccs2)cc1 | · | · | · | · | · | -1
N#C/C(=C\c1ccc(Sc2nc3ccccc3[nH]2)o1)c1ccccc1 | -9 | 16 | -2 | -2.4 | -5 | -3
Cn1c(C(=O)O)c(CC(=O)N2CCC(Cc3ccccc3)CC2)c2ccccc21 | · | · | · | 1.6 | · | ·
CSc1nc(Sc2ccccc2Cl)c2ccccc2n1 | -5 | 6 | -9 | 0.17 | -8 | -0.6
Cc1ccccc1C(=O)NNC(=S)NC(=O)COc1ccccc1 | -5 | 8 | -1 | 1.9 | -9 | -3.3
CC(=O)C1=C(C)NC(SCC(=O)c2ccc(-c3ccccc3)cc2)=C(C#N)C1c1cccnc1 (stereo unspecified) | 14 | 12 | 1 | · | -11 | -1.4
CC(=O)C1=C(C)NC(SCC(=O)c2ccc(Cl)c(Cl)c2)=C(C#N)C1c1ccco1 (stereo unspecified) | 1 | 8 | 1 | -0.06 | -4 | -2.9
CCC(Sc1nc2n[nH]c(C)c2c(=N)n1-c1cccc(Cl)c1C)C(=O)N(CC)CC (stereo unspecified) | 15 | 10 | 0 | -3* | -11 | 0.29
CCOC(=O)Cc1csc(NC(=O)CSc2ncnc3c2cnn3-c2ccccc2Cl)n1 | -23 | 9 | 7 | -2.3 | -17 | -6.2*
Cc1ccc(CNc2oc(-c3ccco3)nc2S(=O)(=O)c2ccccc2)cc1 | -5 | 11 | 0 | 0.78 | -17 | -4.7*
Cc1cc(C)c(S(=O)(=O)N2CCCCC2)cc1N(C)S(=O)(=O)c1ccc(Cl)cc1 | -12 | 13 | 2 | 0.07 | -25 | -4
COc1ccc(-c2csc(NC(CO)c3nc4ccccc4n3CCOCCO)n2)cc1 (stereo unspecified) | · | · | · | · | · | 0.49
N#CCC(CNc1ncc(C(F)(F)F)cc1Cl)OC(=O)c1c(F)cccc1F (stereo unspecified) | 25 | 18 | 1 | -1.6 | -5 | -3.7*
SMILES | PLK1 PBD inh | Rev-RRE block | FAK inh | PTK2B oligo ant | PLK1 inh | Cav32 inh
COc1ccc(C(c2nnnn2Cc2ccccc2)N2CCN(c3nc4ccccc4s3)CC2)cc1 (stereo unspecified) | · | · | · | -4.1* | · | -4.8*
COc1ccc(N2CCN(c3ncnc4c3[nH]c3ccccc34)CC2)cc1 | -11 | 7 | 2 | -3.5* | 0 | -0.13
Cc1cccc(-n2c(C)cc(/C=N/NC(=O)c3cccc([N+](=O)[O-])c3C)c2C)c1 | -8 | 3 | -2 | -1.9 | -3 | -3.7*
Cn1cccc1Cc1nnc(SCC(=O)Nc2ccc3c(c2)OCCO3)n1-c1ccc(F)cc1 | · | · | · | · | · | -7.7*
Cc1ccc(C2CC2C(=O)NNC(=S)Nc2ccc(Cl)cc2)cc1 (stereo unspecified) | -3 | -6 | 1 | 0.12 | 0 | -10*
O=C(c1cc2ccccc2oc1=O)N1CCN(c2ncccn2)CC1 | -6 | 10 | 0 | 0.79 | -5 | 0.089
Cc1ccc(SCCNC(=O)/C=C/c2ccccc2Cl)cc1 | 43 | 15 | 0 | -0.52 | -10 | -2.8*
CN1CCCC(n2nc(Cc3ccc(Cl)cc3)c3ccccc3c2=O)CC1 (stereo unspecified) | · | · | · | · | · | -0.73
COc1cc(Cl)cc2c1Sc1ccccc1/C2=C/CCN(C)C | 11 | -1 | 1 | 0.41 | -5 | -0.43
O=C(NNc1cccc(Cl)n1)c1ccc(Cl)cc1Cl | -22 | 0 | -1 | 0.37 | -4 | 0.49
Cc1ccc(S(=O)(=O)N(CC(=O)N2CCN(c3ccccc3F)CC2)C2CCCCC2)cc1 | -9 | 6 | 1 | -1.6 | -30 | -4.7*
Cc1ccccc1NC(=O)CN1C(=O)S/C(=C\c2cccn2-c2cccc(C(=O)O)c2)C1=O | 15 | -4 | -3 | -1 | -8 | 3.4
C=CCn1c(CCC(=O)Nc2ccc(C)c(Cl)c2)nnc1SCC(=O)Nc1ccccc1C | 22 | 9 | 9 | -1.6 | -2 | -3.1
CC(=O)Nc1ccc(S(=O)(=O)NCCN2CCOCC2)cc1 | · | · | · | 1.3 | · | -1.6
O=C(NCCN1CCN(c2ccccc2)CC1)C1CCN(S(=O)(=O)N2CCOCC2)CC1 | -9 | 0 | -2 | 1.2 | 56* | -0.46
C=CCOc1ccc(Cl)cc1C(=O)O | -16 | 6 | -2 | 0.19 | -5 | 0.055
Cc1ccccc1Cn1nc(C)c(NC(=O)c2noc3c2CCc2ccccc2-3)c1C | -29 | -2 | -1 | · | -10 | -6.9*
CCCCNC(=O)CS(=O)Cc1nc(-c2cccs2)oc1C (stereo unspecified) | 3 | 8 | -1 | · | 59* | 0.82
O=C(Nc1cccc(-c2nnc(-c3ccccc3)o2)c1)c1ccc(Br)o1 | 6 | 2 | -1 | -3.1* | -1 | -0.95
Cc1cc(NC(=O)CCC(=O)N(Cc2cccs2)C(C(=O)NC2CCCC2)c2ccccc2)no1 (stereo unspecified) | -2 | 6 | 5 | -0.9 | 9 | -8.7*
Cc1ccc(CNc2oc(-c3cccs3)nc2C#N)cc1 | 1 | 16 | 5 | -0.6 | -3 | -1.5
CCOC(=O)c1sc2nc(CC(=O)OC)nc(NCc3ccc(F)cc3)c2c1C | 10 | 3 | 2 | -2.3 | -5 | -0.72
